Common to all, as to assay type: cell-based
Experiment [1] concerns the target Somatostatin receptor type 5 (Homo sapiens) (UniProt P35346). Nature of the experiment: Binding assay at human somatostatin receptor 5 (hsst5) expressed in CCL-39 cells using LTT-CST-14-(Tyr10) as radioligand. The method, boiled down:
(§1)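 Chinese hamster lung fibroblast CCL39 cells stably expressing each hsst receptor; crude membrane homogenates in 10 mM HEPES pH 7.5, 0.5% BSA, 5 mM MgCl2, 5 mg/mL bacitracin. Vacuum filtration, bound radioactivity counted. Triplicate curves fitted by nonlinear regression; pKD reported.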

In experiment [2] the target is Somatostatin receptor type 1 (Homo sapiens) (UniProt P30872). The experiment in a line: Binding assay at human somatostatin receptor 1 (hsst1) expressed in CCL-39 cells using LTT-CST-14-(Tyr10) as radioligand. The essentials: (§2)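 Chinese hamster lung fibroblast CCL39 cells stably expressing each hsst receptor; crude membrane homogenates in 10 mM HEPES pH 7.5, 0.5% BSA, 5 mM MgCl2, 5 mg/mL bacitracin. Competition against 25-50 pM [125I][Tyr10]CST14; 1 µM SRIF14 defines nonspecific binding. Vacuum filtration, bound radioactivity counted. Triplicate curves fitted by nonlinear regression; pKD reported.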

The target in experiment [3] is Somatostatin receptor type 3 (Homo sapiens) (UniProt P32745). The experiment in a line: Binding assay at human somatostatin receptor 3 (hsst3) expressed in CCL-39 cells using LTT-CST-14-(Tyr10) as radioligand. The method, boiled down: as §2
Experiment [4] has as its target Somatostatin receptor type 4 (Homo sapiens) (UniProt P31391). Nature of the experiment: Binding assay at human somatostatin receptor 4 (hsst4) expressed in CCL-39 cells using LTT-CST-14-(Tyr10) as radioligand. The essentials:
as §1

Experiment [5] concerns the target Somatostatin receptor type 2 (Homo sapiens) (UniProt P30874). Nature of the experiment: Binding assay at human somatostatin receptor 2 (hsst2) expressed in CCL-39 cells using LTT-CST-14-(Tyr10) as radioligand. The method, boiled down:
as §1

Positions of bridges follow the written chain, without caps; N, C: chain ends. Non-standard residues stand in square brackets, D forms with d. Residues, ends and D or L forms follow the SMILES beside them. *: point of attachment. Threoninol(2S,3R) = C[C@@H](O)[C@H](CO)N*

Broadly, the pKD is −log10 of the KD, conventionally taken in molar units. Lower therefore signals a high KD.

Sequence of Somatostatin receptor type 5 (Homo sapiens) (P35346 whole entry): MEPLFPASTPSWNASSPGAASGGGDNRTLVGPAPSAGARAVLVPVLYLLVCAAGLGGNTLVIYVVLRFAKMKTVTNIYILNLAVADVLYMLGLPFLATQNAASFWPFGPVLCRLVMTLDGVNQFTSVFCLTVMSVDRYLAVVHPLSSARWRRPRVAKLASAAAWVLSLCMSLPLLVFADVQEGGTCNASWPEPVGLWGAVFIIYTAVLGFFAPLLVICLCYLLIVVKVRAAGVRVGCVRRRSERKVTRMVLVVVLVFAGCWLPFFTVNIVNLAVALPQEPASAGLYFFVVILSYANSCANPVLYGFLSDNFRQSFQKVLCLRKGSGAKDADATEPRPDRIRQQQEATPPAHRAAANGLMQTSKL
Sequence of Somatostatin receptor type 4 (Homo sapiens) (P31391 whole entry): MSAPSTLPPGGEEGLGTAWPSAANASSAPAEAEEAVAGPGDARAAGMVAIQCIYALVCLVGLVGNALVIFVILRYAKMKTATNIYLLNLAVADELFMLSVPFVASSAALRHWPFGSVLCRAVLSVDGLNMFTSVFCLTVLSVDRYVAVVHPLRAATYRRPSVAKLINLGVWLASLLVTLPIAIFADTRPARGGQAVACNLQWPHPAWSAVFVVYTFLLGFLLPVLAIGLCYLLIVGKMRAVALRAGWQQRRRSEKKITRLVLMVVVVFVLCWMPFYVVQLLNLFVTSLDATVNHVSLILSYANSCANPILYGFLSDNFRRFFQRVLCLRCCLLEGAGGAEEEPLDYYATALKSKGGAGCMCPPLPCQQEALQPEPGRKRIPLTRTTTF
Sequence of Somatostatin receptor type 3 (Homo sapiens) (P32745 whole entry): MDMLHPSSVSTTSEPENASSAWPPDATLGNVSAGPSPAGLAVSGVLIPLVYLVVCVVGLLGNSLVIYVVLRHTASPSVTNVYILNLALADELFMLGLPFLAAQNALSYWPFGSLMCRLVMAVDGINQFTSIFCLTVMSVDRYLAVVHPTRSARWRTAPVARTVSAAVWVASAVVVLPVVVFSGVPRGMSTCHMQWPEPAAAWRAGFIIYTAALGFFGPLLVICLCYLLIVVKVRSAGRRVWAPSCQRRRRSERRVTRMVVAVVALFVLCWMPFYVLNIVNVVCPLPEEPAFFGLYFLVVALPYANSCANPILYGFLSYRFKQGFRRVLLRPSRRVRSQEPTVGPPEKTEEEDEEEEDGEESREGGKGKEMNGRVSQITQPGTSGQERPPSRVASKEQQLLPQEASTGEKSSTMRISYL
Sequence of Somatostatin receptor type 2 (Homo sapiens) (P30874 whole entry): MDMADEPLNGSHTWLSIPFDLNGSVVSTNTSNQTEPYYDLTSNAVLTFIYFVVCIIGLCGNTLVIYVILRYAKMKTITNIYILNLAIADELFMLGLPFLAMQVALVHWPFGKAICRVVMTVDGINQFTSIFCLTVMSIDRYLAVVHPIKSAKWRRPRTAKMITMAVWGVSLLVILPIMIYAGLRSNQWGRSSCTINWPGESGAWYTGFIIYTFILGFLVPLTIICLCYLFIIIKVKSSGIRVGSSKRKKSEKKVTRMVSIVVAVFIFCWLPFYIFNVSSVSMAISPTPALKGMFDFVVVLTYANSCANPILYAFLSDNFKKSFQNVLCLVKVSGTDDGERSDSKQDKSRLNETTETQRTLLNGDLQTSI
Sequence of Somatostatin receptor type 1 (Homo sapiens) (P30872 whole entry): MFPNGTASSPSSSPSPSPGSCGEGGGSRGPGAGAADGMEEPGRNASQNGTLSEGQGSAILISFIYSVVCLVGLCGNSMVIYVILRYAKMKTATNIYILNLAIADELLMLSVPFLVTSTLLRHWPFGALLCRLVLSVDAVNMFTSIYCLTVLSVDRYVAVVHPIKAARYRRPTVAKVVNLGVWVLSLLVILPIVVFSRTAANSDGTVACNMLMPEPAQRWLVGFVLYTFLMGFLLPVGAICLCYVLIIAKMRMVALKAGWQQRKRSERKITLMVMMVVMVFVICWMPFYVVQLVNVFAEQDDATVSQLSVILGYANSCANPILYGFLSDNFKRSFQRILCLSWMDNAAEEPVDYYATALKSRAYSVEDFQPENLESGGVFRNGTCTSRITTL

Take `CC(=O)N[C@H](C(=O)N[C@@H](CCCCN)C(=O)N[C@@H](Cc1c[nH]c2ccccc12)C(=O)N[C@@H](Cc1ccccc1)C(N)=O)[C@@H](C)O` (Ac-TKWF-NH2): the pKD in experiment [1] is below 4; in experiment [2], below 4; in experiment [3] it was below 5; in experiment [4], below 5; in experiment [5] it was below 4.

Take `CC(=O)N[C@H](CC(=O)N[C@@H](CCCCN)CC(=O)N[C@H](CC(=O)N[C@H](CC(N)=O)Cc1ccccc1)Cc1c[nH]c2ccccc12)[C@@H](C)O`: the negative-log KD (pKD) in experiment [1] was below 4; in experiment [2] it was below 4; in experiment [3] it was below 5; in experiment [4], below 4; in experiment [5], below 4.

`C[C@@H](O)[C@H](CO)NC(=O)[C@@H]1CSSC[C@H](NC(=O)[C@H](N)Cc2ccccc2)C(=O)N[C@@H](Cc2ccccc2)C(=O)N[C@H](Cc2c[nH]c3ccccc23)C(=O)N[C@@H](CCCCN)C(=O)N[C@@H]([C@@H](C)O)C(=O)N1` (H-[dF]CF[dW]KTC-{Threoninol(2S,3R)}; disulfide 2-7) registered a negative-log KD (pKD) in experiment [3] of 8.6.

In the case of `CC(=O)N[C@H](CC(=O)NC[C@H](CCCCN)C(=O)N[C@H](CC(=O)N[C@H](CC(N)=O)Cc1ccccc1)Cc1c[nH]c2ccccc12)[C@@H](C)O`, the pKD in experiment [1] was below 5; in experiment [2], 4.88; in experiment [3], below 5; in experiment [4], 7.08; in experiment [5], below 5.

The record behind these values is ChEMBL document CHEMBL1134538, “Peptide folding induces high and selective affinity of a linear and small beta-peptide to the human somatostatin receptor 4” (J Med Chem, 2001).
